Test system: Rattus norvegicus
Experiment: Percentage of body weight reduction in male Sprague-Dawley rats at 50 mg/kg; […] reduction from controls
Assay type: functional
Conditions: not given
In short: (§1)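 Individually housed male CD Sprague-Dawley rats trained to eat their ration within 5 h were dosed orally once daily for 5 days, 10 vehicle controls and 10 treated. Body weight was taken daily before dosing. Reduction from concurrent controls was scored in bands: 16-30%, 31-45%, 46-60%, ≥61%.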

**Q.** Which Body weight reduction does the source give for `N#Cc1ccc(C(F)(F)F)cc1N=NNc1ccc(C(=O)O)cc1` here?
**A.** 16%

**Q.** With `N#Cc1ccc(C(F)(F)F)cc1NN=Nc1cc(C(F)(F)F)ccc1C(=O)O` as the molecule, how does the Body weight reduction read?
**A.** 16%

**Q.** `N#Cc1ccc(C(F)(F)F)cc1NN=Nc1ccccc1` was tested. Which Body weight reduction did it give?
**A.** 16%

Test system: Rattus norvegicus
Experiment: Percentage of body weight reduction in male Sprague-Dawley rats at 50 mg/kg
Assay type: functional
Conditions: not given
In short: as §1

**Q.** How did the Body weight reduction turn out when `FC(F)(F)c1cccc(N=NNc2cccc(C(F)(F)F)c2)c1` was run?
**A.** <15%

**Q.** How did the Body weight reduction turn out when `CC(=O)N(N=Nc1cccc(C(F)(F)F)c1)c1cc(C(F)(F)F)ccc1C#N` was run?
**A.** <15%

**Q.** Which Body weight reduction does the source give for `Cc1ccc(C#N)c(N=NNc2cc(C)ccc2C#N)c1` here?
**A.** <15%

**Q.** `Clc1cccc(Cl)c1N=NNc1c(Cl)cccc1Cl` was tested. Which Body weight reduction did it give?
**A.** <15%

**Q.** Which Body weight reduction does the source give for `CC(=O)N(N=Nc1c(Cl)cccc1Cl)c1cc(C(F)(F)F)ccc1C#N` here?
**A.** <15%

**Q.** `N#Cc1ccc(C(F)(F)F)cc1N=NN(C(=O)CCl)c1cc(C(F)(F)F)ccc1C#N` was tested. Which Body weight reduction did it give?
**A.** <15%

**Q.** How did the Body weight reduction turn out when `CCOC(=O)N(N=Nc1cc(C(F)(F)F)ccc1C#N)c1cc(C(F)(F)F)ccc1C#N` was run?
**A.** >61%

**Q.** With `FC(F)(F)c1ccc(Cl)c(N=NNc2cc(C(F)(F)F)ccc2Cl)c1` as the molecule, how does the Body weight reduction read?
**A.** <15%

**Q.** For `N#Cc1ccc(C(F)(F)F)cc1N=NN(C(=O)c1ccccc1)c1cc(C(F)(F)F)ccc1C#N`, which Body weight reduction is on record?
**A.** <15%

**Q.** How did the Body weight reduction turn out when `CC(=O)N(N=Nc1ccccc1)c1ccccc1` was run?
**A.** >61%

**Q.** With `N#Cc1ccc(C(F)(F)F)cc1N=NNc1cccc(C(F)(F)F)c1` as the molecule, how does the Body weight reduction read?
**A.** <15%

**Q.** Which Body weight reduction does the source give for `Clc1ccccc1N=NNc1ccccc1Cl` here?
**A.** <15%

**Q.** For `CCOC(=O)NC(=O)N(N=Nc1cc(C(F)(F)F)ccc1C#N)c1cc(C(F)(F)F)ccc1C#N`, which Body weight reduction is on record?
**A.** >61%

**Q.** With `CC(=O)N(N=Nc1cc(C(F)(F)F)ccc1C#N)c1cc(C(F)(F)F)ccc1C#N` as the molecule, how does the Body weight reduction read?
**A.** >61%

**Q.** `FC(F)(F)c1ccc(Br)c(N=NNc2cc(C(F)(F)F)ccc2Br)c1` was tested. Which Body weight reduction did it give?
**A.** <15%

**Q.** Which Body weight reduction does the source give for `COC(=O)c1ccc(C(F)(F)F)cc1N=NNc1cc(C(F)(F)F)ccc1C(=O)OC` here?
**A.** <15%

**Q.** For `FC(F)(F)c1ccc(N=NNc2ccc(C(F)(F)F)cc2)cc1`, which Body weight reduction is on record?
**A.** <15%

Test system: Rattus norvegicus
Experiment: Percentage of body weight reduction in male Sprague-Dawley rats at 50 mg/kg;
Assay type: functional
Conditions: not given
In short: as §1

**Q.** How did the Body weight reduction turn out when `N#Cc1ccccc1N=NNc1ccccc1C#N` was run?
**A.** <15%

Test system: Rattus norvegicus
Experiment: Percentage of body weight reduction in male Sprague-Dawley rats at 25 mg/kg
Assay type: functional
Conditions: not given
In short: as §1

**Q.** Which Body weight reduction does the source give for `CC(C)C(=O)N(N=Nc1cc(C(F)(F)F)ccc1C#N)c1cc(C(F)(F)F)ccc1C#N` here?
**A.** >61%

**Q.** For `CCCC(=O)N(N=Nc1cc(C(F)(F)F)ccc1C#N)c1cc(C(F)(F)F)ccc1C#N`, which Body weight reduction is on record?
**A.** >61%

Test system: Rattus norvegicus
Experiment: Percentage of body weight reduction in male Sprague-Dawley rats at 25 mg/kg; 31-45% reduction from controls
Conditions: not given

**Q.** `Clc1cccc(N=NNc2cccc(Cl)c2Cl)c1Cl` was tested. Which Body weight reduction did it give?
**A.** 31%

Test system: Rattus norvegicus
Experiment: Percentage of body weight reduction in male Sprague-Dawley rats at 50 mg/kg; 46-60% reduction from controls
Assay type: functional
Conditions: dose 25 mg/kg; in the assay text read “at 25 mg/kg” for “at 50 mg/kg”
In short: as §1

**Q.** With `CNC(=O)N(N=Nc1cc(C(F)(F)F)ccc1C#N)c1cc(C(F)(F)F)ccc1C#N` as the molecule, how does the Body weight reduction read?
**A.** 46%

Same assay, conditions: dose 50 mg/kg

**Q.** For `N#Cc1ccc(C(F)(F)F)cc1NN=Nc1c(Cl)cccc1Cl`, which Body weight reduction is on record?
**A.** 46%

**Q.** How did the Body weight reduction turn out when `N#Cc1ccc(C(F)(F)F)cc1N=NN(C(=O)Nc1ccccc1)c1cc(C(F)(F)F)ccc1C#N` was run?
**A.** 46%

**Q.** How did the Body weight reduction turn out when `CCCCC(=O)N(N=Nc1cc(C(F)(F)F)ccc1C#N)c1cc(C(F)(F)F)ccc1C#N` was run?
**A.** 46%

**Q.** For `Clc1ccc(N=NNc2ccc(Cl)cc2)cc1`, which Body weight reduction is on record?
**A.** 46%

**Q.** How did the Body weight reduction turn out when `COc1ccccc1N=NNc1ccccc1OC` was run?
**A.** 46%

**Q.** How did the Body weight reduction turn out when `CC(=O)N(N=Nc1ccc(C(F)(F)F)cc1C#N)c1ccc(C(F)(F)F)cc1` was run?
**A.** 46%

**Q.** `CCC(=O)N(N=Nc1cc(C(F)(F)F)ccc1C#N)c1cc(C(F)(F)F)ccc1C#N` was tested. Which Body weight reduction did it give?
**A.** 46%

**Q.** How did the Body weight reduction turn out when `COC(=O)CC(=O)N(N=Nc1cc(C(F)(F)F)ccc1C#N)c1cc(C(F)(F)F)ccc1C#N` was run?
**A.** 46%

Test system: Rattus norvegicus
Experiment: Percentage of body weight reduction in male Sprague-Dawley rats at 30 mg/kg
Assay type: functional
Conditions: not given
In short: as §1

**Q.** How did the Body weight reduction turn out when `CN(N=Nc1cc(C(F)(F)F)ccc1C#N)c1cc(C(F)(F)F)ccc1C#N` was run?
**A.** <15%

Test system: Rattus norvegicus
Experiment: Percentage of body weight reduction in male Sprague-Dawley rats at 50 mg/kg; 31-45% reduction from controls
Assay type: functional
Conditions: not given
In short: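 Individually housed male CD Sprague-Dawley rats trained to eat their ration within 5 h were dosed orally once daily for 5 days, 10 vehicle controls and 10 treated. Body weight was taken daily before dosing.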

**Q.** Which Body weight reduction does the source give for `N#Cc1ccc(Cl)cc1N=NNc1cc(Cl)ccc1C#N` here?
**A.** 31%

**Q.** With `CN(N=Nc1ccccc1)c1ccccc1` as the molecule, how does the Body weight reduction read?
**A.** 31%

**Q.** With `N#Cc1cc(C(F)(F)F)ccc1N=NNc1ccc(C(F)(F)F)cc1C#N` as the molecule, how does the Body weight reduction read?
**A.** 31%

**Q.** For `FC(F)(F)c1ccccc1N=NNc1ccccc1C(F)(F)F`, which Body weight reduction is on record?
**A.** 31%

**Q.** With `CCCNC(=O)N(N=Nc1cc(C(F)(F)F)ccc1C#N)c1cc(C(F)(F)F)ccc1C#N` as the molecule, how does the Body weight reduction read?
**A.** 31%
